According to ChEMBL document CHEMBL1143164, “Synthesis and structure-activity relationships of ring-opened 17-hydroxywortmannins: potent phosphoinositide 3-kinase inhibitors with improved properties and anticancer efficacy” (J Med Chem, 2008):

What was measured:
[1] = test system: LNCaP; assay: Growth inhibition of human LNCap cells; type: functional, cell-based
[2] = molecular target: Phosphatidylinositol 4,5-bisphosphate 3-kinase catalytic subunit alpha isoform (Homo sapiens, UniProt P42336); assay: Inhibition of PI3K expressed in Escherichia coli by microtiter plate-based fluorescence polarization assay
Method in brief: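 Fluorescence polarization assay of PI3K activity with PIP2 substrate. Reactions contained 20 mM Hepes pH 7.5, 2 mM MgCl2, 0.05% CHAPS, 0.01% βME, 20 µM PIP2 and 25 µM ATP, and ran 15–30 min at room temperature. They were stopped with buffer holding 10 nM TAMRA-labeled probe and 40 nM GST-GRP1 (E. coli-expressed detector), then incubated 1–2 h before FP readout.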

[3] = Chemical stability at pH 7.4; type: physicochemical; conditions: buffer, read-out: Stability
Method in brief: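 Compound was incubated with the dipeptide lysine-phenylalanine at pH 7.4. Half-life of amine adduct formation was measured.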

[4] = molecular target: Serine/threonine-protein kinase mTOR (Homo sapiens, UniProt P42345); assay: Inhibition of mTOR

Sequence of Phosphatidylinositol 4,5-bisphosphate 3-kinase catalytic subunit alpha isoform (P42336 whole entry, canonical isoform): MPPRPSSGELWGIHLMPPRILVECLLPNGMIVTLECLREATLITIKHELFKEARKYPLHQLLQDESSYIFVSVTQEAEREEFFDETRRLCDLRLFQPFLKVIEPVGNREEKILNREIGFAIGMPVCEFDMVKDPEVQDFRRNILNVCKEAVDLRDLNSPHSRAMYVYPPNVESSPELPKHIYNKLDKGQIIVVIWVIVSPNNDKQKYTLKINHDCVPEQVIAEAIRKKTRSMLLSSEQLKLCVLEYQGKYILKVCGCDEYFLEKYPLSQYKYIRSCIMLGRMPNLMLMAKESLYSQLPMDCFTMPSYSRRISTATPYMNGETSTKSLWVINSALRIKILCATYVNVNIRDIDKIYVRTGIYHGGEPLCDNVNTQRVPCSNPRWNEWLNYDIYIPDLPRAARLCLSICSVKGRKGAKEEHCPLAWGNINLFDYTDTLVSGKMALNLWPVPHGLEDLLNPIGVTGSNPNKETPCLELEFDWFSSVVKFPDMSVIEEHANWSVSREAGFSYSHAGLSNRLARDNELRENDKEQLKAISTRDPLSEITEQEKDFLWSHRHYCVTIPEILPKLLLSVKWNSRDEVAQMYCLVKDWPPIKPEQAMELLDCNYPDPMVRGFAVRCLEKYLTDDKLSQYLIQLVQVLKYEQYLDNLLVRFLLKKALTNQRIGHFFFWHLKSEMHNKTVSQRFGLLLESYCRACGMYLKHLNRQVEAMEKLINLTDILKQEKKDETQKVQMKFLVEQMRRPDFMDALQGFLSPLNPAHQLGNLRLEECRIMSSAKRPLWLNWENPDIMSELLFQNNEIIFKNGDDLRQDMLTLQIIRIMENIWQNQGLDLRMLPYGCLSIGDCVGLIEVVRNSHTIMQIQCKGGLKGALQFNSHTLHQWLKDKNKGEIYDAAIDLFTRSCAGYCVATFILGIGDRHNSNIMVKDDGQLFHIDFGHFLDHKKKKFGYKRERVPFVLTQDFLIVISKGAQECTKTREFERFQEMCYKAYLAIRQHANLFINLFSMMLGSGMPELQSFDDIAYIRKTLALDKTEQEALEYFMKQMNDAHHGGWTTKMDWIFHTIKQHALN

`CCN(/C=C1/C(=O)O[C@H](COC)[C@@]2(C)C1=C(O)C(=O)C1=C2[C@H](OC(C)=O)C[C@]2(C)[C@@H](O)CC[C@@H]12)CC` gave an IC50 [1] of 160 nM, an IC50 [2] of 382 nM and a half-life [3] of 57 min. It also gave an IC50 [4] of 14000 nM.
In the case of `COC[C@H]1OC(=O)/C(=C/N2CCCCC2)C2=C(O)C(=O)C3=C([C@H](OC(C)=O)C[C@]4(C)[C@@H](O)CC[C@@H]34)[C@]21C`, the IC50 [1] is reported as 1550 nM, the IC50 [2] is reported as 104 nM and the IC50 [4] is reported as 1800 nM.
For `COC[C@H]1OC(=O)/C(=C/N2CCN(CCN3CCOCC3)CC2)C2=C(O)C(=O)C3=C([C@H](OC(C)=O)C[C@]4(C)[C@@H](O)CC[C@@H]34)[C@]21C`, the IC50 [1] was 794 nM, the IC50 [2] was 78 nM and the IC50 [4] was 619 nM.
Molecule `COC[C@H]1OC(=O)/C(=C/N(C)C2CCN(C)C2)C2=C(O)C(=O)C3=C([C@H](OC(C)=O)C[C@]4(C)[C@@H](O)CC[C@@H]34)[C@]21C` (stereo partly drawn) has an IC50 [1] of 1010 nM, an IC50 [2] of 127 nM and an IC50 [4] of 1210 nM.
